Active and inactive are the calls of the source. The rule behind the calls is not given here.
Key:
[1] = Toxicity in BALB/c mouse xenografted with human HeLa cells assessed as heart damage at 4 mg/kg, iv administered for every 3 days for 21 days and measured after 24 hrs post last dose by H and E staining based light microscopic analysis; assay type: organism-based; settings: in vivo
Procedure, shortened: (§1)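 HeLa-tumor-bearing nude mice dosed at 4 mg/kg iv every 3 days for 21 days, alone or with X-rays; euthanized 24 h after last injection; heart, liver, lungs, kidneys and spleen sectioned and stained with H&E.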

[2] = Drug localization in cytoplasm of human HeLa cells at 20 uM after 8 hrs by LysoTracker/DAPI staining based fluorescence microscopic analysis; assay type: ADME, subcellular
Procedure, shortened: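 HeLa cells pretreated with 20 μM compound; LysoTracker added 2 h and DAPI 30 min before each time point; compound green fluorescence (emission about 510 nm) overlaid with lysosome (red) and nucleus under fluorescence microscope.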

[3] = tested on: HeLa; assay: Induction of cell cycle arrest in human HeLa cells assessed as accumulation at G2/M phase at 1 uM after 48 hrs by propidium iodide staining based flow cytometric analysis (reference value: 17.7%); assay type: functional
[4] = tested on: HeLa; assay: Induction of ROS generation in human HeLa cells in presence of 4 Gy X-ray irradiation by DHE fluorescent dye based microplate reader analysis (reference value: 150%); assay type: functional
[5] = Toxicity in BALB/c mouse xenografted with human HeLa cells assessed as liver damage by measuring effect on AST level at 4 mg/kg, iv administered every 3 days for 21 days in presence of 4 Gy X-ray irradiation; assay type: organism-based; settings: in vivo
Procedure, shortened: (§2)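 HeLa xenograft nude mice dosed at 4 mg/kg iv every 3 days over 21 days, alone or with X-rays; blood collected 24 h after last injection for serum biochemistry: ALT, AST (liver), BUN and uric acid (kidney).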

[6] = tested on: HeLa; assay: Induction of apoptosis in human HeLa cells assessed as caspase-3 activation at 1 uM using Ac-DEVD-AMC as substrate after 12 hrs in presence of 4 Gy X-ray radiation by fluorescence based assay relative to control; assay type: functional
Procedure, shortened: (§3)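 Caspase-3 and caspase-8 activities were measured in HeLa cells after 12 h at 1 μM, without or with 4 Gy X-rays. Mean ± SD of three independent experiments.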

[7] = molecular target: T1, Dihydrofolate reductase (Homo sapiens, UniProt P00374); assay: Inhibition of recombinant human DHFR using dihydrofolate as substrate in presence of NADPH
T1 sequence (P00374 whole entry): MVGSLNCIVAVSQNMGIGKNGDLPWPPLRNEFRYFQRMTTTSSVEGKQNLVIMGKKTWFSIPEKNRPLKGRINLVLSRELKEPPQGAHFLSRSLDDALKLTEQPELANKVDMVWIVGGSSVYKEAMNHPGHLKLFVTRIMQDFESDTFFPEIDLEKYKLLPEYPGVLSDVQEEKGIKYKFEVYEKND

[8] = Toxicity in BALB/c mouse xenografted with human HeLa cells assessed as lung damage at 4 mg/kg, iv administered for every 3 days for 21 days and measured after 24 hrs post last dose by H and E staining based light microscopic analysis; assay type: organism-based; settings: in vivo; procedure, shortened: as §1
[9] = tested on: HeLa; assay: Induction of ROS generation in human HeLa cells by DHE fluorescent dye based microplate reader analysis relative to control; assay type: functional
Procedure, shortened: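 Intracellular ROS in HeLa cells were measured with the dihydroethidium probe, whose superoxide-oxidised product fluoresces red. Cells were treated with or without 4 Gy X-rays, then incubated with DHE. Fluorescence was read on a microplate reader and expressed as % of untreated cells.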

[10] = Toxicity in BALB/c mouse xenografted with human HeLa cells assessed as liver damage by measuring effect on ALT level at 4 mg/kg, iv administered every 3 days for 21 days in presence of 4 Gy X-ray irradiation; assay type: organism-based; settings: in vivo; procedure, shortened: as §2
[11] = tested on: HeLa; assay: Antiproliferative activity against human HeLa cells assessed as reduction in cell viability incubated for 12 hrs by MTT assay; assay type: functional, cell-based
Procedure, shortened: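 MTT viability assay in HeLa cancer cells, with the test agent alone (0 Gy) or combined with 4 Gy X-rays. IC50 values are in μM. Sensitivity enhancement ratio = IC50(0 Gy)/IC50(4 Gy).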

[12] = Toxicity in BALB/c mouse xenografted with human HeLa cells assessed as spleen damage at 4 mg/kg, iv administered for every 3 days for 21 days and measured after 24 hrs post last dose in presence of 4 Gy X-ray irradiation by H and E staining based light microscopic analysis; assay type: organism-based; settings: in vivo; procedure, shortened: as §1
[13] = tested on: HeLa; assay: Induction of reactive oxygen species generation in human HeLa cells incubated with DHE for 30 mins and measured up to 30 mins in presence of 4 Gy X-ray radiation by fluorescence microscopic analysis; assay type: functional, cell-based
Procedure, shortened: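 HeLa cells pretreated with compound, with or without 4 Gy X-rays, then incubated with dihydroethidium for 30 min; red superoxide-derived fluorescence imaged by fluorescence microscopy, with observation continued over a further 30 min.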

[14] = Toxicity in BALB/c mouse xenografted with human HeLa cells assessed as lung damage at 4 mg/kg, iv administered for every 3 days for 21 days and measured after 24 hrs post last dose in presence of 4 Gy X-ray irradiation by H and E staining based light microscopic analysis; assay type: organism-based; settings: in vivo; procedure, shortened: as §1
[15] = tested on: HeLa; assay: Antimigratory activity in human HeLa cells assessed as inhibition of cell migration at 1 uM after 24 hrs by wound healing assay relative to control; assay type: functional; settings: read-out: INH
Procedure, shortened: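 Wound-healing scratch assay in HeLa cells. Cells were treated without or with 4 Gy X-rays, and wound closure was imaged by phase-contrast microscopy at the indicated times. Migrated cells were counted manually. Mean ± SD of three independent experiments.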

[16] = tested on: HeLa; assay: Induction of apoptosis in human HeLa cells assessed as caspase-9 activation at 1 uM using Ac-LEHD-AMC as substrate after 12 hrs by fluorescence based assay; assay type: functional, cell-based
Procedure, shortened: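 HeLa cells exposed to 1 μM compound with or without 4 Gy X-rays for 12 h; caspase 8, 9 and 3 activities measured; mean ± SD of three independent experiments.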

[17] = tested on: HeLa; assay: Inhibition of cell migration in human HeLa cells assessed as reduction in spreading rate at 1 uM after 24 hrs in presence of 4 Gy X-ray irradiation by phase contrast microscopic analysis; assay type: functional, cell-based
Procedure, shortened: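 Wound-healing scratch assay on HeLa monolayers, compound with or without 4 Gy X-rays; wound closure recorded by phase-contrast microscopy at set times; migrated cells counted manually; mean ± SD of three independent experiments.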

[18] = tested on: HeLa; assay: Induction of apoptosis in human HeLa cells assessed as caspase-8 activation at 1 uM using […] as substrate after 12 hrs by fluorescence based assay relative to control; assay type: functional; procedure, shortened: as §3
[19] = tested on: HeLa; assay: Antitumor activity against human HeLa cells xenografted in BALB/c mouse assessed as reduction in tumor growth at 4 mg/kg, iv administered for every 3 days for 21 days in presence of 4 Gy X-ray irradiation relative to control; assay type: functional; design: scale not given: the % may be the effect or the level left
Procedure, shortened: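 HeLa tumour-bearing nude mice were dosed at 4 mg/kg by tail-vein injection every 3 days over a 21-day period, with or without X-ray irradiation. Tumours were photographed and sectioned for H&E staining. Body weight was recorded over the 21 days.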

[20] = tested on: HeLa; assay: Induction of cell cycle arrest in human HeLa cells assessed as accumulation at S phase at 1 uM after 48 hrs in presence of 4 Gy X-ray radiation by propidium iodide staining based flow cytometric analysis (reference value: 31%); assay type: functional
[21] = molecular target: T2, Dihydrofolate reductase (Homo sapiens) (UniProt P00374); assay: Inhibition of DHFR in human HeLa cells at 10 uM relative to control; assay type: cell-based
T2 sequence (whole entry): T1 sequence (P00374 whole entry)
Procedure, shortened: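 HeLa cells treated with compound; DHFR activity assayed in cell lysates, inhibition expressed relative to untreated control.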

With `Nc1nc(N)c2nc3c(nc2n1)-c1cccc2cccc-3c12` the Activity [1] was “Non-Toxic”, the Drug uptake [2] was “Active” and the Activity [3] was 32.1%. The Activity [4] was 205%, the Activity [5] was “Non-Toxic” and the Activity [6] was 150%. The IC50 [7] was 810 nM, the Activity [8] was “Non-Toxic” and the Activity [9] was 132%. For the same compound, the Activity [10] was “Non-Toxic”, the IC50 [11] was 2100 nM and the Activity [12] was “Non-Toxic”. For the same compound, the Activity [13] was “Active”, the Activity [14] was “Non-Toxic” and the inhibition at 1 µM [15] was 46%. The Activity [16] was “Active”, the inhibition [17] was “Active” and the Activity [18] was 110%. For the same compound, the Activity [19] was 32%, the Activity [20] was 16.1% and the inhibition [21] was 76%.

Source: ChEMBL document CHEMBL4622964, “Designing Dihydrofolate Reductase Inhibitors as X-ray Radiosensitizers to Reverse Radioresistance of Cervical Cancer” (ACS Med Chem Lett, 2020)
